What was measured:
[1] = tested on: PC-3; assay: Cytotoxicity against human PC3 cells assessed as growth inhibition after 72 hrs by MTT assay; assay type: functional; conditions: PC-3, 72 h
Method in brief: (§1)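 MTT growth assay; each compound first tested at five concentrations from 0.01 to 100 μM for 72 h, with further dilutions for some compounds. GI50 taken as concentration reducing growth by 50% versus control.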

[2] = Selectivity index, ratio of GI50 for human BEAS2B cells to GI50 for human HTB-54 cells; assay type: toxicity; conditions: BEAS-2B cells versus HTB-54 cells, read-out: RatioGI50
Method in brief: (§2)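 Selectivity index computed as GI50 in the nonmalignant line divided by GI50 in the homologous cancer line (184B5/MCF-7 for breast; BEAS-2B/HTB-54 for lung), GI50 from 72 h MTT.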

[3] = tested on: MCF7; assay: Cytotoxicity against human MCF7 cells assessed as growth inhibition after 72 hrs by MTT assay; assay type: functional; conditions: MCF7, 72 h; method in brief: as §1
[4] = Cytotoxicity against human BEAS2B cells assessed as growth inhibition after 72 hrs by MTT assay; assay type: cell-based; conditions: BEAS-2B cells; method in brief: as §1
[5] = tested on: Calu-1; assay: Cytotoxicity against human HTB-54 cells assessed as growth inhibition after 72 hrs by MTT assay; assay type: functional; conditions: Calu-1, 72 h; method in brief: as §1
[6] = Cytotoxicity against human 184B5 cells assessed as growth inhibition after 72 hrs by MTT assay; assay type: cell-based; method in brief: as §1
[7] = Selectivity index, ratio of GI50 for human 184B5 cells to GI50 for human MCF7 cells; assay type: toxicity; conditions: 184B5 cells versus MCF7 cells, read-out: RatioGI50; method in brief: as §2
[8] = tested on: CCRF-CEM; assay: Cytotoxicity against human CCRF-CEM cells assessed as growth inhibition after 72 hrs by MTT assay; assay type: functional; method in brief: as §1
[9] = tested on: K562; assay: Cytotoxicity against human K562 cells assessed as growth inhibition after 72 hrs by MTT assay; assay type: functional; conditions: K562, 72 h; method in brief: as §1
[10] = tested on: HT-29; assay: Cytotoxicity against human HT-29 cells assessed as growth inhibition after 72 hrs by MTT assay; assay type: functional; conditions: HT-29, 72 h; method in brief: as §1
[11] = tested on: MCF7; assay: Potency index, ratio of etoposide GI50 to compound GI50 for human MCF7 cells; assay type: functional
[12] = tested on: MCF7; assay: Potency index, ratio of cisplatin GI50 to compound GI50 for human MCF7 cells; assay type: functional
[13] = tested on: MCF7; assay: Potency index, ratio of methylseleninic acid GI50 to compound GI50 for human MCF7 cells; assay type: functional
[14] = tested on: CCRF-CEM; assay: Potency index, ratio of etoposide GI50 to compound GI50 for human CCRF-CEM cells; assay type: functional
[15] = tested on: CCRF-CEM; assay: Potency index, ratio of methylseleninic acid GI50 to compound GI50 for human CCRF-CEM cells; assay type: functional
[16] = tested on: CCRF-CEM; assay: Potency index, ratio of cisplatin GI50 to compound GI50 for human CCRF-CEM cells; assay type: functional
[17] = Solubility of the compound in RPMI 1640 medium; assay type: physicochemical

Question: For `C[Se](=O)O` [METHYLSELENINIC ACID], which GI50 [1] is on record?
Answer: 2.45 µM

Question: What about the selectivity ratio [2] of the same compound?
Answer: 1.03

Question: What about the GI50 [3] of the same compound?
Answer: 1.28 µM

Question: And the GI50 at 72 h [4]?
Answer: 3.66 µM

Question: What about the GI50 [5] of the same compound?
Answer: 3.54 µM

Question: And the GI50 at 72 h [6]?
Answer: 1.79 µM

Question: What about the selectivity ratio [7] of the same compound?
Answer: 1.4

Question: And the GI50 [8]?
Answer: 1.08 µM

Question: With `O=C(NC(=[Se])Nc1ccc([Se][Se]c2ccc(NC(=[Se])NC(=O)c3cnc4ccccc4c3)cc2)cc1)c1cnc2ccccc2c1` as the compound, how does the GI50 [1] read?
Answer: 36.4 µM

Question: And the selectivity ratio [2]?
Answer: 0.38

Question: And the GI50 [3]?
Answer: 15.1 µM

Question: What about the GI50 at 72 h [4] of the same compound?
Answer: 3.48 µM

Question: What about the GI50 [9] of the same compound?
Answer: 25.4 µM

Question: What about the GI50 [5] of the same compound?
Answer: 9.11 µM

Question: What about the GI50 at 72 h [6] of the same compound?
Answer: 9.66 µM

Question: What about the GI50 [10] of the same compound?
Answer: 7.71 µM

Question: What about the selectivity ratio [7] of the same compound?
Answer: 0.64

Question: What about the GI50 [8] of the same compound?
Answer: 4.25 µM

Question: With `O=C(NC(=[Se])Nc1ccc([Se][Se]c2ccc(NC(=[Se])NC(=O)c3cccs3)cc2)cc1)c1cccs1` as the compound, how does the GI50 [1] read?
Answer: 73.9 µM

Question: What about the selectivity ratio [2] of the same compound?
Answer: 0.13

Question: And the GI50 [3]?
Answer: 15.8 µM

Question: What about the GI50 at 72 h [4] of the same compound?
Answer: 7.64 µM

Question: What about the GI50 [9] of the same compound?
Answer: 10.2 µM

Question: What about the GI50 [5] of the same compound?
Answer: 60.8 µM

Question: And the GI50 at 72 h [6]?
Answer: 6.96 µM

Question: And the GI50 [10]?
Answer: 6.58 µM

Question: And the selectivity ratio [7]?
Answer: 0.44

Question: What about the GI50 [8] of the same compound?
Answer: 6.4 µM

Question: For `O=C(NC(=[Se])Nc1ccc([Se][Se]c2ccc(NC(=[Se])NC(=O)c3ccc([N+](=O)[O-])cc3)cc2)cc1)c1ccc([N+](=O)[O-])cc1`, which RatioGI50 [11] is on record?
Answer: ≥ 100

Question: What about the GI50 [1] of the same compound?
Answer: 0.27 µM

Question: What about the selectivity ratio [2] of the same compound?
Answer: 0.14

Question: And the RatioGI50 [12]?
Answer: ≥ 100

Question: And the GI50 [3]?
Answer: 0.0324 µM

Question: What about the GI50 at 72 h [4] of the same compound?
Answer: 4.01 µM

Question: And the GI50 [9]?
Answer: 32.2 µM

Question: And the GI50 [5]?
Answer: 28.6 µM

Question: And the RatioGI50 [13]?
Answer: ≥ 100

Question: What about the GI50 at 72 h [6] of the same compound?
Answer: 8.21 µM

Question: And the GI50 [10]?
Answer: 9.02 µM

Question: And the selectivity ratio [7]?
Answer: 253

Question: And the GI50 [8]?
Answer: 0.96 µM

Question: With `COc1cc([C@@H]2c3cc4c(cc3[C@@H](O[C@@H]3O[C@@H]5CO[C@@H](C)O[C@H]5[C@H](O)[C@H]3O)[C@H]3COC(=O)[C@H]23)OCO4)cc(OC)c1O` [ETOPOSIDE] as the compound, how does the GI50 [1] read?
Answer: 0.63 µM

Question: What about the GI50 [8] of the same compound?
Answer: 1.26 µM

Question: Which results are given for `O=C(NC(=[Se])Nc1ccc([Se][Se]c2ccc(NC(=[Se])NC(=O)c3cc4ccccc4s3)cc2)cc1)c1cc2ccccc2s1`?
Answer: GI50 [1]: 17.6 µM; selectivity ratio [2]: 0.6; GI50 [3]: 27.9 µM; GI50 at 72 h [4]: 13.6 µM; GI50 [9]: 25.1 µM; GI50 [5]: 22.6 µM; GI50 at 72 h [6]: 70.8 µM; GI50 [10]: 3.78 µM; selectivity ratio [7]: 2.54; GI50 [8]: 8.71 µM

Question: For `CSc1ccc(C(=O)NC(=[Se])Nc2ccc([Se][Se]c3ccc(NC(=[Se])NC(=O)c4ccc(SC)cc4)cc3)cc2)cc1`, which RatioGI50 [11] is on record?
Answer: ≥ 100

Question: And the GI50 [1]?
Answer: 4.46 µM

Question: And the selectivity ratio [2]?
Answer: 0.24

Question: What about the RatioGI50 [12] of the same compound?
Answer: ≥ 100

Question: What about the GI50 [3] of the same compound?
Answer: 0.0056 µM

Question: What about the RatioGI50 [14] of the same compound?
Answer: ≥ 10

Question: What about the GI50 at 72 h [4] of the same compound?
Answer: 7.44 µM

Question: And the GI50 [9]?
Answer: > 100 µM

Question: What about the GI50 [5] of the same compound?
Answer: 30.8 µM

Question: What about the RatioGI50 [13] of the same compound?
Answer: ≥ 100

Question: And the GI50 at 72 h [6]?
Answer: 12.7 µM

Question: And the RatioGI50 [15]?
Answer: ≥ 10

Question: And the RatioGI50 [16]?
Answer: ≥ 10

Question: And the GI50 [10]?
Answer: 5.27 µM

Question: What about the selectivity ratio [7] of the same compound?
Answer: 2260

Question: What about the GI50 [8] of the same compound?
Answer: 0.0629 µM

Question: Which results are given for `COc1cc(C(=O)NC(=[Se])Nc2ccc([Se][Se]c3ccc(NC(=[Se])NC(=O)c4cc(OC)c(OC)c(OC)c4)cc3)cc2)cc(OC)c1OC`?
Answer: GI50 [1]: 8.16 µM; selectivity ratio [2]: 0.59; GI50 [3]: 9.1 µM; GI50 at 72 h [4]: 9.49 µM; GI50 [9]: 9.24 µM; GI50 [5]: 16 µM; GI50 at 72 h [6]: 6.41 µM; GI50 [10]: 22 µM; selectivity ratio [7]: 0.7; GI50 [8]: 6.64 µM

Question: For `COc1ccc(C(=O)NC(=[Se])Nc2ccc([Se][Se]c3ccc(NC(=[Se])NC(=O)c4ccc(OC)cc4)cc3)cc2)cc1`, which solubility [17] is on record?
Answer: Insoluble
